Source: ChEMBL document CHEMBL2029224, “Prenylation at the indole ring leads to a significant increase of cytotoxicity of tryptophan-containing cyclic dipeptides” (Bioorg Med Chem Lett, 2012)
In brackets after ≈: the same amount, converted by molar mass.

Experiments:
Assay type in all cases: functional, cell-based
A2780 [1] = assay: Cytotoxicity against human cisplatin resistant A2780 cells after 72 hrs by MTT assay; conditions: A2780, 72 h
How it was run: (§1)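 Cells kept in RPMI 1640 with 10% FCS and penicillin/streptomycin at 37 °C, 5% CO2, grown to 80% confluency. Seeded at 30,000 cells/well (K562) or 8,000 cells/well (A2780 sens and cisplatin-resistant CisR). After 24 h, exposed to increasing concentrations for 72 h. MTT added, formazan dissolved in DMSO, absorbance read at 544/690 nm. Viability relative to untreated cells (100%), triplicates, IC50.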

K562 = assay: Cytotoxicity against human K562 cells after 72 hrs by MTT assay; conditions: K562, 72 h; how it was run: as §1
A2780 [2] = assay: Cytotoxicity against human cisplatin sensitive A2780 cells after 72 hrs by MTT assay; conditions: A2780, 72 h; how it was run: as §1
[3] = Cytotoxicity against mouse tsFT210 cells

SMILES	IC50 (A2780 [1]) [µM]	IC50 (K562) [µM]	IC50 (A2780 [2]) [µM]	MIC [3] [µM]	IC50 ([3]; tsFT210) [µM]
O=C1N[C@H](Cc2c[nH]c3ccccc23)C(=O)N2CCC[C@@H]12	> 100	> 100	> 100	–	–
CC(C)=CCc1[nH]c2ccccc2c1C[C@H]1NC(=O)[C@H](C)NC1=O	84.3	35.3	86.2	–	–
O=C1N[C@@H](Cc2c[nH]c3ccccc23)C(=O)N[C@H]1Cc1ccccc1	> 100	> 100	> 100	–	–
O=C1CNC(=O)[C@H](Cc2c[nH]c3ccccc23)N1	> 100	> 100	> 100	–	–
C[C@@H]1NC(=O)[C@@H](Cc2c[nH]c3ccccc23)NC1=O	> 100	> 100	> 100	–	–
CC(C)=CCc1[nH]c2ccccc2c1C[C@@H]1NC(=O)[C@H](C)NC1=O	82.2	35.2	89.8	–	–
CC(C)C[C@@H]1NC(=O)[C@H](Cc2c[nH]c3ccccc23)NC1=O	> 100	> 100	> 100	–	–
CC(C)=CCc1[nH]c2ccccc2c1C[C@@H]1NC(=O)[C@@H]2CCCN2C1=O [TRYPROSTATIN B]	85.9	21.1	82.8	4.4 (≈ 1.55 µg/mL)	18.8
CC(C)=CCc1[nH]c2ccccc2c1C[C@@H]1NC(=O)[C@H]2CCCN2C1=O	92	34.7	106	–	–
O=C1N[C@@H](Cc2c[nH]c3ccccc23)C(=O)N[C@H]1Cc1c[nH]c2ccccc12	> 100	> 100	> 100	–	–
CC(C)=CCc1[nH]c2ccccc2c1C[C@@H]1NC(=O)[C@@H](C)NC1=O	77	34.5	77.2	–	–
CC(C)=CCc1[nH]c2ccccc2c1C[C@H]1NC(=O)[C@@H](C)NC1=O	81.1	34.7	85	–	–
C[C@@H]1NC(=O)[C@H](Cc2c[nH]c3ccccc23)NC1=O	> 100	> 100	> 100	–	–
O=C1N[C@@H](Cc2c[nH]c3ccccc23)C(=O)N2CCC[C@@H]12 [BREVIANAMIDE F]	> 100	> 100	> 100	–	–
CC(C)=CCc1[nH]c2ccccc2c1C[C@@H]1NC(=O)CNC1=O	85.2	16.7	82.4	–	–
O=C1N[C@@H](Cc2c[nH]c3ccccc23)C(=O)N[C@H]1Cc1ccc(O)cc1	> 100	> 100	> 100	–	–
O=C1N[C@@H](Cc2c[nH]c3ccccc23)C(=O)N[C@H]1Cc1c[nH]cn1	> 100	> 100	> 100	–	–
CC(C)=CCc1[nH]c2ccccc2c1C[C@H]1NC(=O)[C@@H]2CCCN2C1=O	87.8	40.4	100	–	–
CC(C)=CCc1[nH]c2ccccc2c1C[C@@H]1NC(=O)[C@H](Cc2c[nH]cn2)NC1=O	91.7	32.2	91.8	–	–
O=C1N[C@H](Cc2c[nH]c3ccccc23)C(=O)N2CCC[C@H]12	> 100	> 100	> 100	–	–
CC(C)=CCc1[nH]c2ccccc2c1C[C@@H]1NC(=O)[C@H](Cc2c[nH]c3ccccc23)NC1=O	80.8	29.8	89.7	–	–
CC(C)=CCc1[nH]c2ccccc2c1C[C@H]1NC(=O)[C@H]2CCCN2C1=O	85.6	30.9	93.1	–	–
C[C@H]1NC(=O)[C@@H](Cc2c[nH]c3ccccc23)NC1=O	> 100	> 100	> 100	–	–
O=C1N[C@@H](Cc2c[nH]c3ccccc23)C(=O)N2CCC[C@H]12	> 100	> 100	> 100	–	–
C[C@H]1NC(=O)[C@H](Cc2c[nH]c3ccccc23)NC1=O	> 100	> 100	> 100	–	–
CC(C)=CCc1[nH]c2ccccc2c1C[C@@H]1NC(=O)[C@H](CC(C)C)NC1=O	75	30.1	92.6	–	–
CC(C)=CCc1[nH]c2ccccc2c1C[C@@H]1NC(=O)[C@H](Cc2ccc(O)cc2)NC1=O	83.3	31.6	89.8	–	–
CC(C)=CCc1[nH]c2ccccc2c1C[C@@H]1NC(=O)[C@H](Cc2ccccc2)NC1=O	81.6	70.4	87	–	–
